# PMI act: activators of human PMI, primary screen, biochemical, fluorescence intensity, near-Km mannose 6-phosphate; Mannose-6-phosphate isomerase (Homo sapiens), P34949; purified human PMI, coupled resazurin fluorescence, 20 min; hits give high values; 1 = vehicle control, 0 substrate-free wells; activation factor at 20 µM; 190,000 tested, 0.005% active; AID 1214, 2008;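 active means activation factor of 2 or more at 20 µM, relative to plate controls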
# Target sequence (P34949 whole entry, looked up): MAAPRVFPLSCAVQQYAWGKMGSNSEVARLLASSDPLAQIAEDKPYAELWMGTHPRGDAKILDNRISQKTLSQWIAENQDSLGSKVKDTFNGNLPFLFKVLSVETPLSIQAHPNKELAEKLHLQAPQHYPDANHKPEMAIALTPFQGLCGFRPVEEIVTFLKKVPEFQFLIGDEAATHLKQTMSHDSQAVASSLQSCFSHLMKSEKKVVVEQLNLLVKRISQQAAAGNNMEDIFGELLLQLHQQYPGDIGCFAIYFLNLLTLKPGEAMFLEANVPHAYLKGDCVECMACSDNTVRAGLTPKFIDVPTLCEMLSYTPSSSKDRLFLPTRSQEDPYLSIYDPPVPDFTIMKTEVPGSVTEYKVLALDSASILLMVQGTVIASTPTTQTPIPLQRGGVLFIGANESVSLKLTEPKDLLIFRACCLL
# G6PDH counter: L. mesenteroides G6PDH inhibitors, counter-screen for G6PDH-coupled screening assays, biochemical, Leuconostoc mesenteroides enzyme. glucose-6-phosphate dehydrogenase [Leuconostoc mesenteroides]. Purified L. mesenteroides G6PDH, diaphorase/resazurin coupled fluorescence, 45 min. inhibition, % at 5 µM. 200,000 tested, 0.12% active. AID 1020, 2008; in the data active means inhibition above about 50%
# Diaph inh CS: diaphorase inhibitors and chemical oxidizers, primary screen, counter-screen for diaphorase-coupled primary assays, biochemical, uHTS, resorufin fluorescence | inhibition, % at 20 µM | 190,000 tested, 0.69% active | diaphorase resazurin-to-resorufin fluorescence, NADH, 16 min; bacterial (C. kluyveri) enzyme, not human | AID 1217, 2008;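 active means primary screen inhibition at 20 µM above a set limit, cut at about 50% in these data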
#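 material = Clostridium kluyveri diaphorase enzyme | amount = 0.14 U/mL diaphorase, enzyme working solution | schedule = incubation 16 min, room temperature | detection = fluorescence of resorufin formed from resazurin, Ex 544/Em 590 nm | benchmarks = positive control minus NADH, DMSO neutral control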
# Diaphorase act: compounds boosting diaphorase resazurin reduction – biochemical, uHTS, resorufin fluorescence, counter-screen for diaphorase-coupled primary assays, primary screen | Diaphorase/resazurin coupled assay, 16 min; hits give high values; 1 = vehicle wells, 0 = NADH-free wells | activation factor at 20 µM | 190,000 tested, 0.005% active;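 active means diaphorase activity raised at least twofold by the compound at 20 µM; inactive means activation factor below 2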
#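 Assay system: Purified diaphorase enzyme from Clostridium kluyveri | Amount: Enzyme 0.07 U/mL final | Dosing: Compound 20 µM once, DMSO 1% | Timing: 16 min reaction at room temperature | Detection: Fluorescence, excitation 544 nm and emission 590 nm | Evaluation: Higher resorufin formation from activation or reduction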
# PMI act hi M6P: human PMI activators, high substrate, primary screen, biochemical, fluorescence intensity, near-saturating mannose 6-phosphate | Mannose-6-phosphate isomerase (Homo sapiens), P34949 | coupled PMI enzyme assay, resazurin fluorescence, 20 min; hits give high values; 1 = untreated enzyme, 0 = substrate-free blank | activation factor at 20 µM | 190,000 tested, 0.34% active | AID 1216, 2008;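 active means activation factor of 2 or more at 20 µM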
#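 Test system: human phosphomannose isomerase with PGI, G6PDH, diaphorase coupling enzymes; amount: 15 ng/mL PMI; incubation: enzyme reaction with compound 20 min at room temperature; technique: resorufin fluorescence (Ex 544/Em 590 nm) from resazurin via diaphorase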
# Hits are given with their value; . = inactive; / = no result given. In the library only some 1.1% were active in any assay of this set; here they are far more common.
SMILES,PMI act,G6PDH counter,Diaph inh CS,Diaphorase act,PMI act hi M6P
Cc1ccc(C(=O)c2c(C)oc3c2C(=O)C(=O)c2ccccc2-3)cc1,.,63,57,.,.
Cc1ccc(S(=O)(=O)NCC(=O)OCC(=O)NC(=O)NC2CCCC2)cc1,.,.,.,.,.
CN(C)S(=O)(=O)c1ccc(NC(=O)CN2CCCc3ccccc32)cc1,.,.,.,.,.
COc1cc(CN2CCC(C(=O)N3CCN(c4ccccc4F)CC3)CC2)cc(OC)c1O,.,54,.,.,.
CC(C)N1CCC(N2CCN(Cc3cc4c(cc3Cl)OCO4)CC2CCO)CC1 (centres undefined),/,.,/,/,/
CCOC(CNC(=O)Cn1nc(C)c2ccccc21)OCC,.,.,.,.,.
CCCc1cc2c(OC(=O)CC)c(-c3ccc(C(=O)OCC)o3)c(=O)oc2cc1OC,.,.,.,.,.
CC(C)c1nc2sc3c(SCC(=O)NCc4ccco4)ncnc3c2c2c1CCC2,.,.,55.5,.,.
CC(=O)OCCNc1cc(N2CCN(C)CC2)c2noc3c2c1C(=O)c1ccccc1-3,.,.,.,.,.
Cc1ccc(N2C(=O)C3C(C2=O)C(C(=O)c2ccc(Cl)cc2)N2CCCC32)cc1 (centres undefined),.,.,.,.,2
CC(=O)N1CCN(CC(=O)c2ccc(Br)cc2)CC1,.,.,.,.,2.4
c1ccc(Cn2nnnc2C(c2ccccc2)N2CCN(c3nc4ccccc4s3)CC2)cc1 (centres undefined),.,.,.,.,.
CC1OC(OCC2OC(Oc3c(-c4ccc(O)cc4)oc4cc(O)cc(O)c4c3=O)C(O)C(O)C2O)C(O)C(O)C1O (centres undefined),.,.,.,.,.
COc1ccccc1/C=N/Nc1cc(N(C)C)nc(N(C)C)n1,.,.,52.9,.,.
COc1ccccc1NC(C)=O,.,.,.,.,.
CC1(C)Cc2c(C#N)c(NCc3ccco3)nc(-c3ccco3)c2CO1,.,.,.,.,.
Nn1c(-c2ccccc2Cl)nnc1-c1ccccc1Cl,.,.,.,.,2.2
CCC(Sc1nc2cc(OC)c(OC)cc2c(=O)n1CCc1ccc(OC)c(OC)c1)C(=O)NCCOC (centres undefined),.,.,.,.,.
CC(=O)OCCN(C)c1cc(SC(C)C)c2nonc2c1[N+](=O)[O-],.,.,.,.,.
S=c1[nH]nc(-c2ccncc2)n1/N=C/C=C/c1ccco1,.,.,71,.,.
O=C(/C=C\c1ccc(-c2cccc([N+](=O)[O-])c2)o1)N1CCOCC1,.,.,.,.,.
COc1ccc(/C=N/n2c(-c3n[nH]c4c3CCC4)n[nH]c2=S)cc1OC,.,.,63.1,.,.
Cc1cccc(Cn2ncc(Cl)c(Cl)c2=O)c1,.,.,.,.,.
CC1=NN(c2ccc(S(=O)(=O)O)cc2Cl)C(=O)C1,.,.,.,.,2
Cc1cccc(N=Cc2cc3c(cc2[N+](=O)[O-])OCO3)c1,.,.,60.8,.,.
SMILES,PMI act,G6PDH counter,Diaph inh CS,Diaphorase act,PMI act hi M6P
CCOC(=O)c1c(C)[nH]c(-c2csc(N)n2)c1C,.,.,.,.,2
O=C1CCN2C=Nc3cccc4ccc1c2c34,.,.,77,.,.
O=C(Nc1ccccn1)N1CCOCC1,.,.,.,.,.
CC(/C=N/n1c(-c2ccccc2)n[nH]c1=S)=C\c1ccco1,.,.,.,.,.
O=c1c(O[C@@H]2O[C@H](CO)[C@@H](O)[C@H](O)[C@H]2O)c(-c2ccc(O)c(O)c2)oc2cc(O)cc(O)c12,.,.,76.8,.,.
Nc1ccc2c(c1)Nc1ccccc1CC2,.,.,62,.,.
C/C(=N\Nc1cccc(C(=O)O)c1)c1ccc(Cl)s1,.,.,.,.,2.6
CC(=O)CSc1nc2cc3c(cc2cc1C#N)OCCO3,.,.,.,.,2
COc1ccc(-n2c(NC(=O)c3ccc(Br)o3)c(C#N)c3nc4ccccc4nc32)cc1,.,.,63.0,.,.
CCC(C)(C(=O)NC1CCCC1)N(C)C(=O)c1ccccn1 (centres undefined),.,.,.,.,.
CCC1(C)Cc2nc3sc(C(=O)O)c(N)c3cc2CO1 (centres undefined),.,.,.,.,2.2
C=CCOc1ccc(CNc2ccc3[nH]c(=O)[nH]c3c2)cc1OCC,/,.,/,/,/
O=C(COc1ccccc1F)NCC(c1ccco1)N1CCCC1 (centres undefined),.,.,.,.,.
NN(CCO)C(=S)Nc1ccc(Cl)cc1,.,.,.,.,.
CCOC(=O)c1ccc(N2N=C(C)/C(=C/C=C/c3ccco3)C2=O)cc1,.,.,.,.,.
O=C(CNc1ccc2ccccc2c1)N/N=C/c1ccc(C(=O)O)cc1,.,.,59,.,.
Cc1ccccc1NC(=S)N(Cc1cccnc1)Cc1ccccc1Cl,.,.,.,.,.
COc1ccc(/C(=N\Nc2ccccc2C(=O)O)c2ccccc2)cc1,.,.,.,.,2.2
O=c1[nH]cnc2scc(-c3ccc(-c4ccccc4)cc3)c12,.,.,.,.,.
O=C(CCS(=O)(=O)c1ccccc1)Nc1nc(-c2cccs2)cs1,.,50.3,.,.,.
CC(C(=O)Nc1ccccc1)N(C)CCOc1ccc(Br)cc1 (centres undefined),.,.,.,.,.
Cc1ccc(C(=O)N/C(=C\c2ccccc2F)c2nc(=S)[nH][nH]2)cc1,.,.,51.0,.,.
O=c1c(O[C@@H]2O[C@H](CO)[C@H](O)[C@H](O)[C@H]2O)c(-c2ccc(O)c(O)c2)oc2cc(O)cc(O)c12,.,.,56.2,.,.
CCOP(=O)(OCC)c1nc(-c2ccc(C)cc2)oc1NCc1ccccc1,.,.,.,.,.
CC[n+]1ccc(/C=C2\Sc3ccccc3N2CCCS(=O)(=O)[O-])c2ccccc21,.,.,.,.,.
CC(C)c1ccc(S(=O)(=O)/N=C2/C=CC(=O)c3ccccc32)cc1,.,54.7,.,.,.
CC(=O)Nc1ccc(S(=O)(=O)Oc2ccc3c(c2)C(C)=CC(C)(C)N3)cc1,.,.,.,.,.
COCCn1c(NC(=S)NC(=O)C2CC2)cc(=O)[nH]c1=O,.,.,61,.,.
O=C(NCCO)c1ccc2nc(-c3ccco3)c(-c3ccco3)nc2c1,.,.,52,.,.

# From PubChem BioAssay
